Consider 167 variants from the RNAGym collection of RNA variant scans (doi:10.1038/nmeth.2970).

In general, Kd refers to the constant that tells how readily two partners part at equilibrium.

B1: NELF-E aptamer (parent)
chain: CCCAACGACUGCCGAGCGAGAUUACGCUUGAGCGCCCCACUGAGGAUGCCCACGGGCGAUUGGGGCACGG

The series covers variants of B1. The series is described as follows: HiTS-RAP. The settings on record: with NELF-E (Drosophila). An outline of the steps: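 Aptamer DNA templates carrying a T7 promoter and ter site were sequenced on an Illumina GAIIx flowcell, then transcribed in situ by T7 RNA polymerase and halted by GST-Tus (30 minutes, 37°C). Clusters were imaged after 30-minute room-temperature equilibration with NELF-E-mOrange at 0.064 to 1000 nM in HEPES binding buffer, and only the first binding curve was used. Intensities were normalised to sequencing intensity and averaged per sequence. Kd came from weighted Hill fits, keeping fits with variance below 1,000,000.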
As for C13A U22G, the dissociation constant (Kd) is 5.85 nM.

G11U A39G: the Kd is 11.4 nM. G11U A39U: the Kd was 21.3 nM. In the case of G11A G20U, the dissociation constant Kd stood at 8.59 nM. As for C12U G34A, the figure is 5.3 nM; as for C13G C36G, 6.08 nM. Then C13G C36U, with 7.49 nM. For the variant G11U A24U, the Kd is 5.45 nM.

As to G11U A24G, the equilibrium dissociation constant (Kd) is 5.82 nM. As to G11U C27U, the Kd worked out at 4.86 nM.

C13G G30U: the dissociation constant Kd was 6.03 nM. Take C13G G30A: the Kd was 4.93 nM. Take C12G A21U: the dissociation constant (Kd) stood at 6.04 nM. As for C12G A21G, the equilibrium dissociation constant (Kd) turned out to be 7.12 nM. On to C13G G16A, for which the dissociation constant (Kd) came to 6.87 nM. Regarding C13G G16U, the Kd was 6.25 nM. For the variant G11U C25G, the Kd came to 4.89 nM. As to G11U C57U, the Kd is 6.12 nM. For C13G U23A, the equilibrium dissociation constant (Kd) was found to be 5.32 nM. Consider C13G U23G, for which the dissociation constant Kd worked out at 5.29 nM. For the variant C13G U23C, the Kd was found to be 5.7 nM.

As to U10G U41C, the Kd was 76.2 nM. As for U10G U41A, the figure is 82.6 nM; as for U10G U41G, 5.17 nM. As for U10G U23G, the figure is 5.1 nM.

As to U10G U23A, the dissociation constant (Kd) stood at 5.14 nM.

As to U10G U23C, the dissociation constant (Kd) is 4.23 nM. As for C12G C13G, the figure is 5.01 nM. C12G C13U: the equilibrium dissociation constant (Kd) was 5.88 nM. As for G11U G64A, the equilibrium dissociation constant (Kd) was 9.29 nM.

Regarding G11A A31G, the Kd amounted to 10.9 nM. As for C13G G42U, the figure is 5.35 nM; as for C13G G42A, 49 nM.

As to U10G U28C, the Kd stood at 8.85 nM.

As to U10G U28G, the Kd amounted to 6.52 nM. Take U10G U28A: the Kd turned out to be 4.53 nM. Then C13G C53G, with 7.39 nM; and C13G C53U, with 3.49 nM; and G11U G54A, with 14.1 nM.

For the variant C12G A43G, the equilibrium dissociation constant (Kd) turned out to be 26.1 nM. With C13G G14C, the equilibrium dissociation constant (Kd) is 7.7 nM.

Regarding C13G G14U, the Kd amounted to 5.85 nM.

Consider C13G G14A, for which the dissociation constant Kd worked out at 6.02 nM. In the case of C13U C25G, the equilibrium dissociation constant (Kd) was 4.69 nM. In the case of G11A A24G, the Kd came out at 5.78 nM. For C12G G62U, the Kd is 10.8 nM.

C12A U23G: the dissociation constant Kd was 5.88 nM. Then G11U A15G, with 6.22 nM; and G11U A15U, with 7.47 nM; and C12U C17G, with 6.2 nM. Turning to G11U G42A, the Kd worked out at 55.9 nM.

With C13U G64A, the equilibrium dissociation constant (Kd) worked out at 8.04 nM. Then G11U C12G, with 5.8 nM; and G11U C12U, with 4.76 nM.

As for G11U, the Kd is 5.7 nM.

As for G11C, the equilibrium dissociation constant (Kd) was determined as 6.3 nM. Take G11A: the dissociation constant (Kd) came to 5.29 nM. As for G11U C17U, the figure is 5.76 nM. Then G11U C17G, with 5.84 nM. Then G11A U29G, with 6.58 nM; and C13A G20U, with 7.23 nM; and C12G U23C, with 3.97 nM.

For C12G U23G, the dissociation constant (Kd) is 5.85 nM. Then C13G G18A, with 5.31 nM; and C13G G18U, with 6.2 nM; and C12U U23G, with 5.04 nM. Then C13G C38U, with 6.55 nM; and G11U A31G, with 7.38 nM.

For the variant G11U A31U, the Kd was 6.12 nM.

As to C12U U29G, the dissociation constant Kd is 5.46 nM. Then C13G A59U, with 42.1 nM. C13G A59G: the Kd turned out to be 12.2 nM. As to C13U A39U, the dissociation constant (Kd) was 20.4 nM. As for C13U A39G, the figure is 7.82 nM; as for C12A, 4.42 nM; as for C12U, 4.54 nM. For C12G, the dissociation constant (Kd) was 5.44 nM. Then C13G C57U, with 6.43 nM. Then C12U C13U, with 3.39 nM; and C12U C13G, with 5.4 nM; and C13G A19G, with 5.43 nM. As for C13G A19U, the figure is 4.52 nM; as for G14A A15C, 4.43 nM. Consider G14A A15G, for which the equilibrium dissociation constant (Kd) worked out at 6.1 nM. Then G14A A15U, with 5.39 nM; and C13G U60G, with 5.12 nM; and C13G U60C, with 8.4 nM. For the variant G11U G14A, the equilibrium dissociation constant (Kd) worked out at 6.87 nM. G11U G14U: the dissociation constant Kd was found to be 6.82 nM. Consider C13G C27U, for which the dissociation constant Kd is 4.45 nM. Then C13U G16U, with 6.59 nM; and C13G G63U, with 7.98 nM; and C13G G63A, with 20.2 nM. Then C12A C13G, with 5.33 nM; and G11U U47G, with 7.92 nM. For C12A U22G, the dissociation constant Kd was determined as 4.37 nM. Then C12U G16U, with 5.76 nM; and C13G U61G, with 7.74 nM; and C13G U61A, with 38.3 nM.

For C13G U61C, the Kd came to 73.4 nM. As for G11U G30A, the figure is 5.79 nM; as for G11U C13A, 6.58 nM. As for G11U C13U, the figure is 6.19 nM.

Consider G11U C13G, for which the Kd is 5.71 nM. Consider G11A A19G, for which the equilibrium dissociation constant (Kd) worked out at 6.92 nM. Turning to G11U G20A, the Kd was determined as 5.7 nM. With G11U G20U, the Kd turned out to be 7.02 nM.

On to G11A G18A, for which the equilibrium dissociation constant (Kd) was determined as 7.8 nM. For the variant C12G G18A, the Kd is 7.26 nM.

As for G11U A19U, the Kd was found to be 7.3 nM. On to G11U A19G, for which the Kd is 6.05 nM.

For the variant C13U G20U, the Kd was 7.13 nM. As for C12G C37U, the figure is 16.6 nM. Then C12G C37G, with 7.38 nM. On to C13G G64A, for which the equilibrium dissociation constant (Kd) stood at 6.69 nM. As for C13G G64C, the figure is 5.83 nM; as for C13G G64U, 8.93 nM; as for C13G G56U, 4.87 nM. As for C13G G56A, the figure is 6.97 nM. Then C13G U28C, with 8.82 nM. In the case of C13G U28G, the Kd is 6.99 nM. C13G U28A: the Kd worked out at 4.22 nM. As for C12G U28C, the figure is 8.42 nM.

C12G U28A: the dissociation constant Kd turned out to be 6.47 nM.

In the case of C12G U28G, the Kd is 8.85 nM. Then C12G A67U, with 7.12 nM; and C12G A67G, with 6.86 nM; and G11U A59G, with 17.7 nM. As for G11U A59U, the dissociation constant Kd was determined as 48.9 nM. Then C13U A31G, with 5.17 nM; and C13G C51U, with 6.36 nM; and C12G A46G, with 44.8 nM. Then C13G C66U, with 5.32 nM; and G11A U28C, with 9.79 nM.

Take C13U A52G: the Kd stood at 3.79 nM.

Turning to C13U A52U, the Kd came to 10.1 nM. As for C13U G26A, the figure is 4.43 nM; as for U10G U22G, 4.87 nM. As for C12G G14A, the figure is 5.91 nM. C12G G14U: the Kd was 6.28 nM. For the variant C13G A39G, the Kd was determined as 9.58 nM. With C13G A39U, the Kd came to 19 nM. Then C13G U41A, with 83.4 nM.

As for C13G U41C, the equilibrium dissociation constant (Kd) amounted to 64.2 nM. As for C13G U41G, the Kd worked out at 5.26 nM. Then G11U G55A, with 8.79 nM; and G11U G55U, with 7.1 nM; and C13U G54A, with 8.87 nM. For the variant G11U U23G, the equilibrium dissociation constant (Kd) was 6.33 nM. As for C12G C40U, the figure is 126 nM; as for C13U U28C, 6.27 nM. As for G11A A39U, the figure is 24.2 nM. As for C13U C17U, the figure is 4 nM. Turning to C13U C17G, the Kd stood at 5.11 nM. Take C12G U22G: the equilibrium dissociation constant (Kd) was 5.79 nM. Take C12G U22C: the Kd was determined as 6.9 nM. Then C12U A19G, with 5.36 nM; and C13U C37U, with 7.46 nM. On to C13G G65U, for which the Kd is 6.4 nM. In the case of C13G G65A, the Kd turned out to be 5.31 nM. As for C13U G14U, the figure is 5.39 nM; as for G11U A21U, 5.9 nM. Turning to G11U A21G, the equilibrium dissociation constant (Kd) amounted to 7.69 nM. Regarding C13G C35U, the Kd was 14.4 nM. As for C13U U29G, the figure is 5.14 nM.

As for G11U G56A, the dissociation constant (Kd) was determined as 10.8 nM. Regarding G11A C12G, the Kd was 7.18 nM.
